Results reported in PubChem BioAssay AID624431 (The Scripps Research Institute Molecular Screening Center, 2012).
This is one part of the list. Active and inactive are the calls of the source.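 How the source made its calls: active means mean inhibition over triplicates exceeds the hit threshold derived for the earlier primary screening run (cut at about 25% in these data); inactive means the rest.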

biological target: Arf-GAP with SH3 domain, ANK repeat and PH domain-containing protein 1 (Homo sapiens) (UniProt Q9ULH1); assay: blockers of ASAP1-stimulated Arf1 GTP hydrolysis – biochemical, fluorescence polarization, human, triplicate, confirmation (AID 624431); conditions: ASAP1-stimulated Arf1 GTPase, GDP fluorescence polarization; at 16.5 µM; stronger effect = higher value
Sequence (Q9ULH1 325-724 limits assumed): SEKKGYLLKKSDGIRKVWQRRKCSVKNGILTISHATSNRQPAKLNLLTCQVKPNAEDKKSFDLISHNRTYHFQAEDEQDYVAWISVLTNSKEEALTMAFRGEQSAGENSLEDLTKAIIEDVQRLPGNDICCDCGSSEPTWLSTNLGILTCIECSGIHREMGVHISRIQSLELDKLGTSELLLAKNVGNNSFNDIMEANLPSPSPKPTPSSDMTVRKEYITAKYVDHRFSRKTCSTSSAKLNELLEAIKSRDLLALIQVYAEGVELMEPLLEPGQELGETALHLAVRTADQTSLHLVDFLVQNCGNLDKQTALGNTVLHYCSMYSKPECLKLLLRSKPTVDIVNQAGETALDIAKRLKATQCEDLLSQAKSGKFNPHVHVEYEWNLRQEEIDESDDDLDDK
In short: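 Detection: Fluorescence polarization, free GDP displacing antibody-bound GDP Alexa 633 tracer | System: ASAP1 GAP domain protein (residues 325-724) | Schedule: 20-min ASAP1–compound and 120-min Arf1-GTP steps at 25 °C, 60-min tracer | Benchmarks: Wells without ASAP1 as full-inhibition reference control | Read-out: % inhibition versus wells lacking ASAP1 | Compound dosing: 16.5 µM single dose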

SMILES | inhibition
CCOC(=O)c1ccc(Nc2cc3ccccc3c(=O)[nH]2)cc1 | 9.9% (inactive)
COc1ccc(C(CNC(=O)c2cccc(S(=O)(=O)Nc3ccccc3Cl)c2)N2CCOCC2)cc1 (stereo not given) | 16.6% (inactive)
C=CCC[C@@H](CCCCC)OC(=O)/C=C/[C@@H](O)[C@H](O)C[C@H](O)CC=C | 1.35% (inactive)
CC(=O)Nc1cc(-c2ccc(N3CCN(C)CC3)cc2)cn2c(-c3cccc(C(=O)N(C)C)c3)cnc12 | 69.3% (active)
CC(=O)c1cccc(-c2cnc3c(NC=O)cc(-c4ccc(N5CCN(C)CC5)cc4)cn23)c1 | 77.7% (active)
COc1cc(/C=N/Nc2nn3cnnc3c3ccccc23)cc(OC)c1OC | 39% (active)
CC(=O)N(C1=C(Cl)C(=O)c2ccccc2C1=O)c1ccc(C(=O)O)cc1 | 22.3% (inactive)
c1ccc(-c2cc(-c3nnc4sc(-c5ccccn5)nn34)[nH]n2)cc1 | 33% (active)
Cc1cccc(-n2ncc(Cl)c(Cl)c2=O)c1 | -3.51% (inactive)
O=C(NC1=CC(=O)c2ccccc2C1=O)c1ccccc1 | 13.6% (inactive)
COC(=O)c1ccc(NCC(=O)c2ccccc2)cc1 | -2.85% (inactive)
C=CCNc1nc(N)c(C(=C(C#N)C#N)c2ccccc2)s1 | 13.1% (inactive)
CCN(CC)c1ccc2cc(C(N)=O)/c(=N\NC(=O)c3ccncc3)oc2c1 | 87.2% (active)
CCN1CCN(CCNC(=O)c2ccc3c(c2)NC(=O)/C(=C\c2ccc(OC)c(OC)c2)S3)CC1 | 94% (active)
COc1ccc(-n2nnnc2SCC(=O)c2ccc(OC)c(OC)c2)cc1 | 30.7% (active)
